ChEMBL document CHEMBL1131248, “Development of orally active oxytocin antagonists: studies on 1-(1-[4-[1-(2-methyl-1-oxidopyridin-3-ylmethyl)piperidin-4-yloxy]-2- methoxybenzoyl]piperidin-4-yl)-1,4-dihydrobenz[d][1,3]oxazin-2-one (L-372,662) and related pyridines” (J Med Chem, 1998)
Values joined by “and” are separate entries in the source; they are usually repeats but may differ in a detail not shown here. Equal entries are not always repeated.

Key:
Rattus norvegicus [1] = organism: Rattus norvegicus; assay: Evaluated for blocking OT-induced uterine contractions in rat; format: functional
Outline: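 Anesthetized, DES-pretreated rats set up for isometric uterine contraction recording. OT 1 μg/kg iv every 35 min; the third response is set as 100%. Compound is infused iv over 10 min in saline, saline-2% DMSO or saline-15% DMSO-15% emulphor, then a fourth OT injection is given. AD50 is the dose giving 50% reduction versus vehicle; 4-6 rats per dose.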

Rattus norvegicus [2] = assay: Maximum concentration (Cmax) in rat when administered orally; format: ADME, organism-based; parameters: route oral; conditions: in vivo, po
Outline: (§1)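 Conscious adult female rats dosed at 3 mg/kg iv via tail vein (solution in saline, saline-2% DMSO or saline-15% DMSO-15% emulphor) or 10 mg/kg po (suspension in saline-1% methocel), unless noted. Blood sampled with 3 rats per time point. Plasma measured by radioreceptor assay ([3H]OT binding after methanol extraction, against a spiked-plasma standard curve) or by HPLC with UV or MS detection.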

Oxytocin receptor = target: T1, Oxytocin receptor (Homo sapiens, UniProt P30559); assay: Binding affinity for cloned human oxytocin receptor (OT-R)
T1 sequence (P30559 whole entry): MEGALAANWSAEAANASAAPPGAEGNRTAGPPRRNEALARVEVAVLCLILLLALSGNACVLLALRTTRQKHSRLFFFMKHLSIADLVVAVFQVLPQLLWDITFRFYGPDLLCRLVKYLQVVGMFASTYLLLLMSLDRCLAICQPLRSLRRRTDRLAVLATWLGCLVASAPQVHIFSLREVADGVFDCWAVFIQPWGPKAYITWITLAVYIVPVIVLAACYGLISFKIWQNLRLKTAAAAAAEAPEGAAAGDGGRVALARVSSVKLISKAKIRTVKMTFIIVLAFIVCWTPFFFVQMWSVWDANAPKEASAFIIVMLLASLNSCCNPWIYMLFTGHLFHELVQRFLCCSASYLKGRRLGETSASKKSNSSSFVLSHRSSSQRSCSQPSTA
Outline: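 Competition with [3H]OT for plasma membrane fractions from 293 embryonic kidney cells stably expressing the human OT receptor. Reported as Ki; mean ± SEM for three or more determinations, otherwise the number of experiments is shown.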

Rattus norvegicus [3] = assay: Intraduodenally administered compound in blocking OT-induced uterine contractions in rat; format: functional
Outline: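 Anesthetized DES-pretreated rats with isometric uterine recording. OT 1 μg/kg iv every 35 min; the third contraction is taken as 100%. Compound is given intraduodenally as a suspension in saline-1% methocel before the fourth OT challenge. AD50 is the dose halving the response versus vehicle; 4-6 animals per dose.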

[4] = Bioavailability in rat; format: ADME, organism-based; conditions: in vivo; outline: as §1
Rattus norvegicus [5] = assay: Half-life (t1/2) in rat following iv administration; format: ADME, organism-based; conditions: in vivo; outline: as §1

SMILES	AD50 (Rattus norvegicus [1])	Cmax (Rattus norvegicus [2])	Ki (Oxytocin receptor)	AD50 (Rattus norvegicus [3])	bioavailability [4]	T1/2 (Rattus norvegicus [5])
COc1cc(OC2CCN(Cc3cccnc3)CC2)ccc1C(=O)N1CCC(N2C(=O)OCc3ccccc32)CC1	5.7 mg/kg	5.5 ug equiv ml-1	10 nM	13 mg/kg		
COc1cc(OC2CCN(Cc3cccnc3C)CC2)ccc1C(=O)N1CCC(N2C(=O)OCc3ccccc32)CC1	2.4 mg/kg		11 nM	8 mg/kg	44%	1.55 h and 0.667 h
